Measurements published in ChEMBL document CHEMBL1275367, “Diastereoselective synthesis of aryloxy phosphoramidate prodrugs of 3'-deoxy-2',3'-didehydrothymidine monophosphate” (J Med Chem, 2010).

How the values were obtained:
[1] = tested on: Human immunodeficiency virus 2; assay: Antiviral activity against HIV2 ROD infected in human CEM/TK- cells assessed as inhibition of virus-induced cytopathicity after 4 to 5 days; assay type: functional, organism-based; details: Human immunodeficiency virus 2, ISOLATE ROD
[2] = Cytotoxicity against human CEM/0 cells; assay type: cell-based, CCRF-CEM
Procedure, shortened: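 Proliferation of CEM cells measured by Coulter particle counting across a range of compound concentrations. CC50 is the concentration inhibiting cell proliferation by 50%.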

[3] = tested on: Moloney murine sarcoma virus; assay: Antiviral activity against murine sarcoma virus infected in murine C3H/3T3 cells assessed as inhibition of virus-induced cell transformation
[4] = tested on: Human immunodeficiency virus 1; assay: Antiviral activity against HIV1 3B infected in human CEM/0 cells assessed as inhibition of virus-induced cytopathicity after 4 to 5 days; assay type: functional, organism-based; details: Human immunodeficiency virus 1, 3B, CCRF-CEM
[5] = tested on: Human immunodeficiency virus 2; assay: Antiviral activity against HIV2 ROD infected in human CEM/0 cells assessed as inhibition of virus-induced cytopathicity after 4 to 5 days; assay type: functional, organism-based; details: Human immunodeficiency virus 2, ISOLATE ROD, CCRF-CEM

Structure (SMILES)	EC50 [1] [nM]	CC50 [2] [nM]	EC50 [3] [nM]	EC50 [4] [nM]	EC50 [5] [nM]
COC(=O)[C@H](C)N[P@](=O)(OC[C@@H]1C=C[C@H](n2cc(C)c(=O)[nH]c2=O)O1)Oc1ccc(C)cc1	32	79000	1800	120	140
COC(=O)[C@H](C)N[P@@](=O)(OC[C@@H]1C=C[C@H](n2cc(C)c(=O)[nH]c2=O)O1)Oc1ccc(C)cc1	2100	> 250000	1800	820	460
COC(=O)[C@H](C)N[P@](=O)(OC[C@@H]1C=C[C@H](n2cc(C)c(=O)[nH]c2=O)O1)Oc1ccc(OC)cc1	48	77000	2000	150	140
COC(=O)[C@H](C)N[P@@](=O)(OC[C@@H]1C=C[C@H](n2cc(C)c(=O)[nH]c2=O)O1)Oc1ccc(OC)cc1	1900	235000	5300	1100	860
COC(=O)[C@H](C)N[P@](=O)(OC[C@@H]1C=C[C@H](n2cc(C)c(=O)[nH]c2=O)O1)Oc1ccccc1C	1900	> 250000	9800	1300	1100
COC(=O)[C@H](C)N[P@@](=O)(OC[C@@H]1C=C[C@H](n2cc(C)c(=O)[nH]c2=O)O1)Oc1ccccc1C	2900	> 250000	4000	1300	1300
COC(=O)[C@H](C)N[P@](=O)(OC[C@@H]1C=C[C@H](n2cc(C)c(=O)[nH]c2=O)O1)Oc1cccc2ccccc12	130	70000	530	150	160
COC(=O)[C@H](C)N[P@@](=O)(OC[C@@H]1C=C[C@H](n2cc(C)c(=O)[nH]c2=O)O1)Oc1cccc2ccccc12	250	107000	720	120	450
Cc1cn([C@H]2C=C[C@@H](CO)O2)c(=O)[nH]c1=O [STAVUDINE]	132000	> 250000	2500	840	750
